Laboratory results as given in ChEMBL document CHEMBL1137834, “Synthesis of cinnamic acid derivatives and their inhibitory effects on LDL-oxidation, acyl-CoA:cholesterol acyltransferase-1 and -2 activity, and decrease of HDL-particle size” (Bioorg Med Chem Lett, 2004).

Legend:
Homo sapiens [1] = species on record: Homo sapiens; experiment: Antioxidant activity was determined by measuring the produced thiobarbituric acid reactive substance; format: functional
Outline: (§1)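 Test compounds at final 1 µg/mL. Oxidation read as TBARS, expressed as nmol MDA/mg LDL and % inhibition against LDL + CuSO4 alone. Electromobility was also compared on 0.7% agarose gel.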

[2] = target: T1, Sterol O-acyltransferase 2 (Homo sapiens) (UniProt O75908); experiment: Inhibitory activity against human Acyl-CoA:cholesterol acyltransferase-2 at 30 ug/mL
T1 sequence (whole entry): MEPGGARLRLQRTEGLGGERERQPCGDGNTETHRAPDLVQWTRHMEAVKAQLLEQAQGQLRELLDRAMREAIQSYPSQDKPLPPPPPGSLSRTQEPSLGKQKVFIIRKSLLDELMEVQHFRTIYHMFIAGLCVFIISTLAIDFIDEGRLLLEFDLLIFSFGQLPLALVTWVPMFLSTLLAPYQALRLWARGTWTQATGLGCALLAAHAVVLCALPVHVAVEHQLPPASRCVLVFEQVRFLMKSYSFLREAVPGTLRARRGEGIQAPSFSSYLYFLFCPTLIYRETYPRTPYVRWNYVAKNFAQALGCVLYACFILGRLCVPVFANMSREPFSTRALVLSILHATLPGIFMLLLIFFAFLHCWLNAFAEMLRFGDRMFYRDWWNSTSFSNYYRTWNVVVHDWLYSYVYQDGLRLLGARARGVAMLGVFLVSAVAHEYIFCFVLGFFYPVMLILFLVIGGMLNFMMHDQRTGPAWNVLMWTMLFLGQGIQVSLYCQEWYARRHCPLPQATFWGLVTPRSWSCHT

Homo sapiens [3] = species on record: Homo sapiens; experiment: Antioxidant activity against copper mediated low-density lipoproteins (LDL) oxidation; format: functional; outline: as §1
Oryctolagus cuniculus = species on record: Oryctolagus cuniculus; experiment: Compound inhibited the rHDL-particle rearrangement under presence of LDL at 37 degree C; format: functional
Outline: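 rHDL particles (98 Å, 2 mg/mL preparation) were incubated at 37 °C for 24 h with human LDL (4 mg/mL preparation) and compound. Products were run on native 8–25% polyacrylamide gradient gel and stained with Coomassie to compare particle size.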

[4] = target: T2, Sterol O-acyltransferase 2 (Homo sapiens, UniProt O75908); experiment: Inhibitory activity against human Acyl-CoA:cholesterol acyltransferase-2
T2 sequence (O75908 whole entry): T1 sequence (whole entry)

inhibition [2] [%] | IC50 (Homo sapiens [3]) [µM] | IC50 [4] [µM] | SMILES | Activity (Homo sapiens [1]) | Inhibition (Oryctolagus cuniculus) [µM]
0 | – | – | COC(=O)[C@H](C)NC(=O)/C=C/c1ccc(O)c(O)c1 | 91.5 nmol of MDA/mg of LDL | –
> 70 | 52 | – | COC(=O)[C@H](Cc1ccccc1)NC(=O)/C=C/c1ccc(O)cc1 | 269 nmol of MDA/mg of LDL | 307
> 70 | 3 | 81 | O=C(CCc1ccc(O)c(O)c1)N[C@@H](CC(=O)OCc1ccccc1)C(=O)OCc1ccccc1 | 32.1 nmol of MDA/mg of LDL | –
– | – | – | CC(C)(Sc1cc(C(C)(C)C)c(O)c(C(C)(C)C)c1)Sc1cc(C(C)(C)C)c(O)c(C(C)(C)C)c1 [PROBUCOL] | 263.1 nmol of MDA/mg of LDL | –
